According to ChEMBL document CHEMBL1128684, “The serotonin 5-HT4 receptor. 2. Structure-activity studies of the indole carbazimidamide class of agonists” (J Med Chem, 1995):

Key:
[1] = biological target: 5-hydroxytryptamine receptor 4 (Cavia porcellus) (UniProt O70528); assay: 5-hydroxytryptamine 4 receptor agonistic activity was measured by twitch response enhancing activity in electrically stimulated guinea pig ileum preparation; type: functional, tissue-based
Method in brief: (§1)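 Longitudinal muscle strips of guinea pig ileum kept in tyrode solution with 0.1 μM methylsergide. Twitch contractions (2–3 s) evoked through platinum electrodes by square-wave pulses at 0.1 Hz and 2 ms duration. Once a stable submaximal response was reached, noncumulative concentration–response curves were built for the agonists.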

[2] = biological target: 5-hydroxytryptamine receptor 4 (Cavia porcellus) (UniProt O70528); assay: Relative efficacy compared to serotonin(1) in 5-hydroxytryptamine 4 assay; type: functional; method in brief: as §1
[3] = biological target: Serotonin 3 (5-HT3) receptor; assay: Antagonistic activity against 5-hydroxytryptamine 3 receptor in guinea pig ileum assay
[4] = biological target: T1, 5-hydroxytryptamine receptor 2A (Rattus norvegicus, UniProt P14842); assay: Agonistic activity against 5-hydroxytryptamine 2A receptor in rat cortex using [3H]-ketanserin; type: tissue-based
Method in brief: (§2)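 Binding to rat cortex. Table footnote lists [3H]ketanserin as the radioligand.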

[5] = biological target: T1, 5-hydroxytryptamine receptor 2A; assay: (§3) Agonistic activity against 5-hydroxytryptamine 2A receptor in rat cortex using [3H]ketanserin; type: tissue-based; method in brief: as §2
[6] = biological target: T1, 5-hydroxytryptamine receptor 2A; assay: as §3; type: functional, tissue-based

T1 sequence (P14842 whole entry): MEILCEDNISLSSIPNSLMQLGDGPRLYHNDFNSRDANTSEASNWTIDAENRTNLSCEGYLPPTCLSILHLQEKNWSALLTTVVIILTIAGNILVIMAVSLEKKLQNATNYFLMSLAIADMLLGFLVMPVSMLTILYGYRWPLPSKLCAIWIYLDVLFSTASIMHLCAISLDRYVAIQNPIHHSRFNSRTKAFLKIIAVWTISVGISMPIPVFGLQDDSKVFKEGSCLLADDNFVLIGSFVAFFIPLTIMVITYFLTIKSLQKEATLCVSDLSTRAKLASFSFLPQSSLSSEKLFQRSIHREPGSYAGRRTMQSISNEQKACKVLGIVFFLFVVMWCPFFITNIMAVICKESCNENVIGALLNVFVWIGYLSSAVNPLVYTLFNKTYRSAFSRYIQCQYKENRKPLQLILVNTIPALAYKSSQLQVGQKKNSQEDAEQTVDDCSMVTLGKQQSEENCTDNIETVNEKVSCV
Chain of 5-hydroxytryptamine receptor 4 (Cavia porcellus) (O70528 whole entry): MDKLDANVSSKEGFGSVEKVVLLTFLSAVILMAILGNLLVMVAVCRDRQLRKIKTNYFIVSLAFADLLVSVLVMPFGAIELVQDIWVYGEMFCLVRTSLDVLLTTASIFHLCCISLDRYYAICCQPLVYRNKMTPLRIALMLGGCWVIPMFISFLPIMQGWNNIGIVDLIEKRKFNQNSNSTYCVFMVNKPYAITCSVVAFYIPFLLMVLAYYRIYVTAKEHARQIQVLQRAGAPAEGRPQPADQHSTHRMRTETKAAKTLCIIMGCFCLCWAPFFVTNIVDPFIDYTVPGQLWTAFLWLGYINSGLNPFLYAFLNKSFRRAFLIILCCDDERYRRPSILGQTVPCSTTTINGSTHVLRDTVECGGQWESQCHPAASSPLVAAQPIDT

Row | SMILES | pD2 [1] | Relative efficacy [2] | pA2 [3] | Ki [4] [nM] | Ki [5] [nM] | Ki [6] [nM]
1 | CCCCC/N=C(/N)N/N=C/c1c[nH]c2ccc(NS(C)(=O)=O)cc12 | < 4 | 0 | – | – | – | –
2 | CCCCCNC(=N)N/N=C/c1c[nH]c2ccc(OC)cc12 | 6.9 | 0.2 | – | – | – | –
3 | CCCCC/N=C(/N)N/N=C/c1c[nH]c2ccc(OC)nc12 | 7.1 | 1 | – | – | – | –
4 | CN(/N=C/c1c[nH]c2ccc(O)cc12)C(=N)N | 5.8 | 0.5 | – | – | – | –
5 | CN1CCN=C1N/N=C/c1c[nH]c2ccc(O)cc12 | < 4 | 0 | – | – | – | –
6 | CCCCC/N=C(/N)N/N=C/c1c[nH]c2ccc(O)nc12 | 7.8 | 0.9 | – | – | 1350 | –
7 | Oc1ccc2[nH]cc(/C=N/NC3=NCCN3)c2c1 | 7.3 | 0.7 | – | – | – | –
8 | CCCCCNC(=N)N/N=C/c1c[nH]c2ccc(O)cc12 | 9.3 | 0.9 | < 5 | – | 224 | –
9 | CCCCC/N=C(/N)N/N=C/c1[nH]nc2ccc(O)cc12 | < 4 | 0 | – | – | – | –
10 | N/C(=N/N=C/c1c[nH]c2ccc(O)cc12)NCCCO | 7.7 | 0.7 | – | – | – | –
11 | CCCCC/N=C(/N)N/N=C/c1csc2ccc(OC)cc12 | 6.1 | 0.5 | – | – | – | –
12 | CCCCC/N=C(/N)N/N=C/c1c[nH]c2ccccc12 | < 6 | 0.1 | – | – | – | –
13 | CCCCC/N=C(/N)N/N=C/c1c[nH]c2ccc(N)cc12 | 7.6 | 1.6 | – | – | – | –
14 | CCCCC/N=C(/N)N/N=C/c1c[nH]c2ccc(OC(=O)CCCCC)cc12 | < 4 | 0 | – | – | – | –
15 | CCCCC/N=C(/N)N/N=C/c1[nH]nc2ccc(OC)cc12 | < 4 | 0 | – | – | – | –
16 | CCCCCN(C)C(=N)N/N=C/c1c[nH]c2ccc(O)cc12 | 7.7 | 0.3 | – | – | – | –
17 | Cl.N=C(N)N/N=C/c1c[nH]c2ccc(O)cc12 | 8.8 | 1.5 | < 5 | – | – | 240
18 | CCCCC/N=C(/N)N/N=C/c1c[nH]c2ccc(OCC=C(C)C)cc12 | 8.15 | 2.2 | < 5 | – | 6310 | –
19 | CCCCC/N=C(/N)N/N=C/c1c[nH]c2ccc(OCCN(C)C)cc12 | 7.6 | 0.3 | – | – | – | –
20 | CCCCC/N=C(/N)N/N=C/c1c[nH]c2ccc(OCCC(C)C)cc12 | 5.9 | 0.8 | – | – | – | –
21 | CCCCC/N=C(/N)N/N=C/c1csc2ccc(O)cc12 | < 7 | – | – | – | – | –
22 | CCCCC/N=C(/N)N/N=C/c1c[nH]c2ccc(OC(C)C)cc12 | 6.8 | 0.5 | < 5 | 2510 | – | –
23 | CCCCC/N=C(/N)N/N=C/c1c[nH]c2ccc(OCCOC)cc12 | 6.6 | 0.7 | – | – | – | –
24 | Oc1ccc2[nH]cc(/C=N/NC3=NCCC3)c2c1 | 7.1 | 1 | – | – | – | –
25 | CCCCC/N=C(/N)N/N=C/c1c[nH]c2ccc(OCOC)cc12 | 7.5 | 0.7 | – | – | – | –
26 | CCCCC/N=C(/N)N/N=C/c1c[nH]c2ccc(OC(=O)N(C)C)cc12 | < 7 | 0.7 | – | – | – | –

Now from value to compound, other results behind:

Row | pD2 [1] | Relative efficacy [2] | pA2 [3] | Ki [4] [nM] | Ki [5] [nM] | SMILES | Ki [6] [nM]
27 | 6.5 | 0.5 | – | – | – | Oc1ccc2[nH]cc(/C=N/NC3=NCCS3)c2c1 | –
28 | > 10 | 0.1 | < 5 | 191 | – | Cl.N/C(=N/N=C/c1c[nH]c2ccc(O)cc12)NCCc1ccc(Cl)c(Cl)c1 | –
29 | 8.2 | 1 | – | – | 1620 | Oc1ccc2[nH]cc(/C=N/Nc3ncc[nH]3)c2c1 | –
30 | 8.5 | 0.5 | – | – | – | N/C(=N/N=C/c1c[nH]c2ccc(O)cc12)NCCNC(=O)c1ccccc1 | –
31 | 7 | 0.5 | – | – | – | CCCCC/N=C(/N)N/N=C/c1c[nH]c2ccc(OC(=O)c3ccccc3)cc12 | –
32 | < 5.5 | – | – | – | – | CCCCC/N=C(/N)N/N=C/c1c[nH]c2ccc([Si](C)(C)C)cc12 | –
33 | 6.1 | 0.8 | – | – | – | Oc1ccc2[nH]cc(/C=N/Nc3ccccn3)c2c1 | –
34 | 8.5 | 0.5 | – | – | – | N/C(=N/C(=O)NC1CCCCC1)N/N=C/c1c[nH]c2ccc(O)cc12 | –
35 | 8.5 | 0.5 | – | – | – | N/C(=N/N=C/c1c[nH]c2ccc(O)cc12)NCCc1ccccc1Cl | –
36 | < 4 | 0 | – | – | – | CCCCCCCCNC(=N)N/N=C/c1c[nH]c2ccc(O)cc12 | –
37 | 8.4 | 0.2 | – | – | – | N/C(=N/N=C/c1c[nH]c2ccc(O)cc12)NCCc1ccc(Cl)cc1 | –
38 | < 6 | 1.8 | – | – | – | CCCCC/N=C(/N)N/N=C/c1c[nH]c2ccc(OCc3ccccc3)cc12 | –
39 | 7.7 | 1 | – | – | – | CCCC(=O)/N=C(/N)N/N=C/c1c[nH]c2ccc(O)cc12 | –
40 | < 7 | 0.1 | – | – | – | CCCCC/N=C(/N)N/N=C/c1c[nH]c2ccc(OCC)cc12 | –
41 | 9.1 | 1 | – | – | – | N/C(=N/N=C/c1c[nH]c2ccc(O)cc12)NCCc1ccccc1 | –
42 | 7.3 | 1.4 | – | – | – | CCCCC/N=C(/N)N/N=C/c1c[nH]c2ccc(OCC(=O)N(C)C)cc12 | –
43 | 8 | 1.6 | – | – | 2340 | CCCCCCCN(C)C(=N)N/N=C/c1c[nH]c2ccc(O)cc12 | –
44 | 7.4 | 1 | – | – | – | CCCCC/N=C(/N)N/N=C/c1c[nH]c2ccc(OCCO)cc12 | –
45 | 8.9 | 0.5 | – | – | – | COc1cccc(CCNC(=N)N/N=C/c2c[nH]c3ccc(O)cc23)c1 | –
46 | 8.5 | 0.4 | – | – | – | N/C(=N/N=C/c1c[nH]c2ccc(O)cc12)NCCCc1ccccc1 | –
